Measurements: PMC8106974 (Psychopharmacology, 2020)
Counter-ions that a name gives are not always drawn.

Legend:
Type in all cases: in vivo
male CD-1 mice [1] = experiment: Antagonist; details: naltrindole 10 mg/kg s.c., -10 min, DPDPE 30 nmol i.c.v.
male CD-1 mice [2] = experiment: Warm-water tail-withdrawal assay of acute thermal nociception, p.o.
male CD-1 mice [3] = experiment: Warm-water tail-withdrawal assay of acute thermal nociception, i.v.
male CD-1 mice [4] = experiment: CFA-induced tactile allodynia, von Frey; details: i.v.
male Sprague Dawley rats = experiment: SNL-induced tactile allodynia, von Frey; details: i.v.
Summary of the method: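 Male Sprague Dawley rats (250–350g) were tested 7 days after SNL surgery, with a fresh baseline taken before dosing. Test compound, comparator or saline followed that baseline. Von Frey up-down method: start at 2 g, each filament applied once for 5 sec, 1 min between stimuli. Positive response was rapid left hind paw withdrawal or licking. Testing ran at 15–180 min post-dose, or until post-SNL baseline.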

Molecule: [D-Pen^2,D-Pen^5]enkephalin [DPDPE]
- effect of NTI pretreatment on antinociceptive effects (male CD-1 mice [1]): fully blocked

Molecule: CN1CC[C@]23c4c5ccc(O)c4O[C@H]2[C@@H](O)C=C[C@H]3[C@H]1C5 [morphine, Morphine sulfate]
- duration of peak effect (male CD-1 mice [2]; tail withdrawal (discussion)): ~ 2 hr
- overall duration of effect (male CD-1 mice [2]; within the dose ranges tested): ~ 180 min
- duration of peak antinociception (male CD-1 mice [3]; BBI-11008 3.2-100 mg/kg, morphine 1-10 mg/kg): ~ 60 min
- duration of peak effect (male CD-1 mice [3]; tail withdrawal (discussion)): ~ 1 hr
- overall duration of effect (male CD-1 mice [3]; within the dose ranges tested): ~ 120 min
- duration of peak effect (male CD-1 mice [4]; CFA model, mice (discussion)): 30 to 45 min
- time of peak effects, reversal of tactile allodynia (male CD-1 mice [4]; mice, 24 hr after CFA, BBI-11008 10-32 mg/kg, morphine 1-3.2 mg/kg): 15 to 30 min
- Area under the Curve (duration of effect, peak dose) (male CD-1 mice [4]; mice, BBI-11008 32 mg/kg, morphine 3.2 mg/kg, withdrawal threshold vs time): 12.85

Molecule: NCC1(CC(=O)O)CCCCC1 [gabapentin]
- time of peak effects (male Sprague Dawley rats; SNL model, rats (discussion)): ~ 90 min
- Area under the Curve (duration of effect, peak dose) (male Sprague Dawley rats; rats, 7 days after SNL, BBI-11008 18 mg/kg, gabapentin 56 mg/kg): 130.2
